We go through 17 molecules from ChEMBL document CHEMBL4840305, “Structure-guided design and development of novel N-phenylpyrimidin-2-amine derivatives as potential c-Met inhibitors” (Eur J Med Chem, 2021).

One data set relates to HCT-116. In words: cells. As to conditions: Homo sapiens.
For another data set, the system named is HepG2. Kind of data set: cells. As to conditions: Homo sapiens.
In another data set the test system is PANC-1. Kind of data set: cells. As to conditions: Homo sapiens.
Another data set deals with CAKI-1. Kind of data set: cells. As to conditions: Homo sapiens.
Another data set concerns PC-3. In words: cells. As to conditions: Homo sapiens.
Data set [1] deals with Hepatocyte growth factor receptor (Homo sapiens, UniProt P08581). In words: Inhibition of c-MET kinase (unknown origin) using poly(Glu:Tyr)(4:1) as substrate by ELISA. Background: In an ELISA, binding on a coated surface is turned into a signal by an enzyme label.
Data set [2] is described as follows: Acute toxicity in ICR mouse assessed as animal survival at 1000 mg/kg, po measured on day 14 (reference value: 100%). Format: organism-based. To be noted: in vivo, time 14 day.
For data set [3], the target named is Voltage-gated inwardly rectifying potassium channel KCNH2 (Homo sapiens, UniProt Q12809). In words: Inhibition of human ERG.
Data set [4] can be described thus: Acute toxicity in ICR mouse assessed as abnormalities in liver at 600 to 1200 mg/kg, po administered as single dose and measured on day 14. Format: organism-based. To be noted: in vivo, 336 h, dose 600-1200 mg/kg, time 14 day.
Data set [5] is described as follows: Acute toxicity in ICR mouse assessed as animal survival at 800 mg/kg, po measured on day 14 (reference value: 100%). Format: organism-based. As to conditions: in vivo, time 14 day.
Data set [6] in a line: Acute toxicity in ICR mouse assessed as animal survival at 1500 mg/kg, po measured on day 14 (reference value: 100%). Format: organism-based. To be noted: in vivo, time 14 day.
Data set [7] can be described thus: Half life in Sprague-Dawley rat at 4 mg/kg, iv by LC-MS/MS analysis. Format: ADME, organism-based. As to conditions: in vivo. A digest of the protocol: (§1)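 Male SD rats were used. Compound concentrations in plasma were measured by LC/MS/MS. The oral arm was dosed at 20 mg/kg.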
Data set [8] can be described thus: AUC(0 to t) in Sprague-Dawley rat at 4 mg/kg, iv by LC-MS/MS analysis. Format: ADME, organism-based. The arrangement: dose 4 mg/kg. As to conditions: in vivo. The essentials: as §1
The nature of data set [9]: Oral bioavailability in Sprague-Dawley rat at 20 mg/kg by LC-MS/MS analysis. Format: ADME, organism-based. As to conditions: in vivo. A digest of the protocol:
as §1

Data set [10] can be described thus: Apparent clearance during terminal phase in Sprague-Dawley rat at 20 mg/kg, po by LC-MS/MS analysis. Format: ADME, organism-based. To be noted: in vivo, read-out: CLz/F (converted). The essentials:
as §1

Data set [11] in a line: Acute toxicity in ICR mouse assessed as animal survival at 2000 mg/kg, po measured on day 14 (reference value: 100%). Format: organism-based. To be noted: in vivo, time 14 day.
Data set [12] in a line: Acute toxicity in ICR mouse assessed as abnormalities in heart at 600 to 1200 mg/kg, po administered as single dose and measured on day 14. Format: organism-based. To be noted: in vivo, 336 h, dose 600-1200 mg/kg, time 14 day.
Data set [13] in a line: Tmax in Sprague-Dawley rat at 20 mg/kg, po by LC-MS/MS analysis. Format: ADME, organism-based. As to conditions: in vivo. The essentials:
as §1

Data set [14] in a line: AUC(0 to t) in Sprague-Dawley rat at 20 mg/kg, po by LC-MS/MS analysis. As to conditions: in vivo. Further details: dose 20 mg/kg. Format: ADME, organism-based.
Data set [15] can be described thus: Acute toxicity in ICR mouse assessed as abnormalities in kidneys at 600 to 1200 mg/kg, po administered as single dose and measured on day 14. As to conditions: in vivo, 336 h, dose 600-1200 mg/kg, time 14 day. Format: organism-based.
A short description of data set [16]: Acute toxicity in ICR mouse assessed as animal survival at 600 mg/kg, po measured on day 14 (reference value: 100%). Format: organism-based. As to conditions: in vivo, time 14 day.
Data set [17] is described as follows: Apparent clearance during terminal phase in Sprague-Dawley rat at 4 mg/kg, iv by LC-MS/MS analysis. Format: ADME, organism-based. To be noted: in vivo. The essentials:
as §1

Data set [18] in a line: Cmax in Sprague-Dawley rat at 20 mg/kg, po by LC-MS/MS analysis. Format: ADME, organism-based. Further details: route oral, dose 20 mg/kg. To be noted: in vivo. The essentials:
as §1

Data set [19] can be described thus: Acute toxicity in ICR mouse assessed as animal survival at 1200 mg/kg, po measured on day 14 (reference value: 100%). Format: organism-based. As to conditions: in vivo, time 14 day.
Data set [20] can be described thus: Cmax in Sprague-Dawley rat at 4 mg/kg, iv by LC-MS/MS analysis. To be noted: in vivo. Further details: route intravenous, dose 4 mg/kg. Format: ADME, organism-based. A digest of the protocol:
as §1

A short description of data set [21]: Half life in Sprague-Dawley rat at 20 mg/kg, po by LC-MS/MS analysis. Format: ADME, organism-based. To be noted: in vivo. The essentials:
as §1

Sequence of Hepatocyte growth factor receptor (P08581 whole entry): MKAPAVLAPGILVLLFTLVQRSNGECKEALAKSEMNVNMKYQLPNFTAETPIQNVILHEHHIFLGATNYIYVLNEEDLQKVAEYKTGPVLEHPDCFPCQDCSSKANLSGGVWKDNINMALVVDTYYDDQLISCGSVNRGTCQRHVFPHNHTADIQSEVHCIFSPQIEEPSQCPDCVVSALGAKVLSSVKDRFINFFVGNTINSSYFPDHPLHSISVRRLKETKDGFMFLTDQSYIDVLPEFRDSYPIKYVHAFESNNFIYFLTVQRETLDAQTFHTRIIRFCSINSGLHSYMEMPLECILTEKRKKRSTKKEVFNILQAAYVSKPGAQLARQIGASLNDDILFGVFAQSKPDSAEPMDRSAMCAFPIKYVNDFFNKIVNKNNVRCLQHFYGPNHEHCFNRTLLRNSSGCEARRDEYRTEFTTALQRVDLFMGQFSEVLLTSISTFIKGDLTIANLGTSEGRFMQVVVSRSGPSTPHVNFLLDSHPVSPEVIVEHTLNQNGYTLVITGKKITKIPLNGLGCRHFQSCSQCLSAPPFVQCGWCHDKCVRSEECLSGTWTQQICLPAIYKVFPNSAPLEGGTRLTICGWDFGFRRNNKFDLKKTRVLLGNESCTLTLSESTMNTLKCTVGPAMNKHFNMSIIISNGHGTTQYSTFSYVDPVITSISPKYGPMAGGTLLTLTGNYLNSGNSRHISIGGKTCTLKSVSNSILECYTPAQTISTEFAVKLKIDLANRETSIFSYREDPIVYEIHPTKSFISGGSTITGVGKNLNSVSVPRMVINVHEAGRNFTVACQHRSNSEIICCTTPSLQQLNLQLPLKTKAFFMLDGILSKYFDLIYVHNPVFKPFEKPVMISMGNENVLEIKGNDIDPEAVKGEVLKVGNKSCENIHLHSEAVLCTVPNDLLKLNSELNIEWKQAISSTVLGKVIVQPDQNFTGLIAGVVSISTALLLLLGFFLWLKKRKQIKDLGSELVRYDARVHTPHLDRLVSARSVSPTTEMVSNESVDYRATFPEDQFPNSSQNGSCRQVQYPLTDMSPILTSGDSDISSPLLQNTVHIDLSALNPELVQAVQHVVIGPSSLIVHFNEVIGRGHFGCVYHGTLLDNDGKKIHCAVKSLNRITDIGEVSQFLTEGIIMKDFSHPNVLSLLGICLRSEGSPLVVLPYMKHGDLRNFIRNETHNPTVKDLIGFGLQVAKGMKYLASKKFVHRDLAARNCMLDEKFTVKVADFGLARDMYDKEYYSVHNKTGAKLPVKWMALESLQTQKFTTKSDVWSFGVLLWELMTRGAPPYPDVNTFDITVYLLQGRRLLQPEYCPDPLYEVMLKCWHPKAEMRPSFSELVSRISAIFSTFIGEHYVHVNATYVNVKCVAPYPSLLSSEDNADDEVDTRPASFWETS
Sequence of Voltage-gated inwardly rectifying potassium channel KCNH2 (Q12809 whole entry): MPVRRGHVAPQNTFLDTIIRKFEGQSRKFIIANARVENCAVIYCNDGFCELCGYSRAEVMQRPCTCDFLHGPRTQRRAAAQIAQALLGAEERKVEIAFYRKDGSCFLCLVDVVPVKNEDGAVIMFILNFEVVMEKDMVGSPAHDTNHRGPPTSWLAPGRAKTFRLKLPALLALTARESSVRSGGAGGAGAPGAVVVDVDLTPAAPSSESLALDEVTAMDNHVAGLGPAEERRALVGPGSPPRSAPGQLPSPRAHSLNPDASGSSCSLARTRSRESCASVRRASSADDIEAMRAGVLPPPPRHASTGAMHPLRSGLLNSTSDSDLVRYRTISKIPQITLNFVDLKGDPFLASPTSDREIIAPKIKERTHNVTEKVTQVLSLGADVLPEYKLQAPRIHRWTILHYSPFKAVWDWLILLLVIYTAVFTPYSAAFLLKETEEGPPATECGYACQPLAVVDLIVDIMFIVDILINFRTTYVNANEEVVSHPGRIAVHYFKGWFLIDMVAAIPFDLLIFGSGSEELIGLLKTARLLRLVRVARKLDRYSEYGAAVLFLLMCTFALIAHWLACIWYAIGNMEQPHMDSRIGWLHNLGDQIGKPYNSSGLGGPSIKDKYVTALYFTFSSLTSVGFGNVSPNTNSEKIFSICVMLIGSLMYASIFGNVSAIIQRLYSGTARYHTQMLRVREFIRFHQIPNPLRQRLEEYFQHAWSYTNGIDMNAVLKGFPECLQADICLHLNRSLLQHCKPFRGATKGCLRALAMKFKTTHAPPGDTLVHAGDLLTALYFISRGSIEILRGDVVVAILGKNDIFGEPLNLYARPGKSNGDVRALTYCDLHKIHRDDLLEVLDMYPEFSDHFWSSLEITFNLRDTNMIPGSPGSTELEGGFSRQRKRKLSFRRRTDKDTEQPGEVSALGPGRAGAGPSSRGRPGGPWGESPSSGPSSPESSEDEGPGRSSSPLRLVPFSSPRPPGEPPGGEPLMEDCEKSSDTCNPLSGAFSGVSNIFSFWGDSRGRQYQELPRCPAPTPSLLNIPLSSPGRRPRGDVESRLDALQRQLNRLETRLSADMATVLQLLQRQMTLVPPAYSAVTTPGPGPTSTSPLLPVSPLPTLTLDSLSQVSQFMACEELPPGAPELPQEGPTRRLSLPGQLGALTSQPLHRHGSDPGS

Take `O=C(Nc1ccc(F)cc1)C1(C(=O)Nc2ccc(Oc3cc(Nc4cccc(N5CCOCC5)c4)ncn3)c(F)c2)CC1`: the IC50 (usually the point on the concentration scale where inhibition reaches its midpoint) in the data set with HCT-116 was found to be 7990 nM; in the data set on HepG2, 5970 nM; with PANC-1, 5530 nM; with CAKI-1, 2690 nM; in the data set on PC-3, 4710 nM.
For the molecule `CN1CCN(c2cccc(Nc3nccc(Oc4ccc(NC(=O)C5(C(=O)Nc6ccc(F)cc6)CC5)cc4)n3)c2)CC1`, the IC50 in the data set with HCT-116 came to 2020 nM; in the data set on HepG2 it was 1730 nM; in the data set on PANC-1 it was 3160 nM; in the data set with CAKI-1, 1630 nM; in the data set on PC-3, 2250 nM.
In data set [1], `COC(=O)c1ccc(Nc2nccc(Oc3ccc(NC(=O)C4(C(=O)Nc5ccc(F)cc5)CC4)cc3)n2)c(OC)c1` returned an IC50 of more than 2000 nM.
`O=C(Nc1ccc(F)cc1)C1(C(=O)Nc2ccc(Oc3ccnc(Nc4cccc(N5CCOCC5)c4)n3)c(F)c2)CC1`: the half-maximal inhibitory concentration (IC50) was determined as 3150 nM in the data set with HCT-116; 2210 nM with HepG2; 3400 nM in the data set on PANC-1; 2920 nM in the data set on CAKI-1; 2340 nM in the data set on PC-3.
The matching figures for `O=C(Nc1ccc(F)cc1)C1(C(=O)Nc2ccc(Oc3ccnc(Nc4cccc(N5CCOCC5)c4)c3)cc2)CC1`: 4790 nM, 4860 nM, 4010 nM, 2590 nM and 3300 nM.
For `COC(=O)c1ccc(Nc2nccc(Oc3ccc(NC(=O)C4(C(=O)Nc5ccc(F)cc5)CC4)cc3)n2)nc1`, the 50% inhibitory concentration (IC50) in [1] is more than 2000 nM.
Turning to `CNC(=O)c1cccc(Nc2nccc(Oc3ccc(NC(=O)C4(C(=O)Nc5ccc(F)cc5)CC4)cc3)n2)c1`, the IC50 was determined as 3560 nM in the data set on HCT-116; 7010 nM with HepG2; 2850 nM with PANC-1; 3310 nM in the data set with CAKI-1; 1930 nM in the data set with PC-3.
The molecule `O=C(Nc1ccc(F)cc1)c1ccccc1Nc1ccc(Oc2ccnc(Nc3cccc(CN4CCOCC4)c3)n2)cc1` returned an IC50 in data set [1] of more than 1000 nM.
Regarding `O=C(Nc1ccc(F)cc1)c1ccccc1Nc1ccc(Oc2ccnc(Nc3cccc(N4CCOCC4)c3)n2)cc1`, the IC50 in data set [1] is more than 1000 nM.
In the case of `Cc1c(C(=O)Nc2ccc(Oc3ccnc(Nc4cccc(N5CCOCC5)c4)n3)c(F)c2)c(=O)n(-c2ccccc2)n1C`, the IC50 turned out to be 2340 nM in the data set with HCT-116; 2100 nM in the data set with HepG2; 2000 nM with PANC-1; 1880 nM in the data set with CAKI-1; 1800 nM with PC-3.
`Cc1c(C(=O)Nc2ccc(Oc3ccnc(Nc4cccc(N5CCOCC5)c4)n3)cc2)c(=O)n(-c2ccccc2)n1C`: the survival at 336 h in [2] came to 100%; in data set [5], 100%; in data set [6], 70%; in data set [11] it was 0%; in [16], 100%; in [19], 100%. Also, the IC50 in data set [3] was more than 40000 nM; in the data set on HCT-116, 1370 nM; with HepG2, 1340 nM; with PANC-1 it was 1010 nM; with CAKI-1, 530 nM; with PC-3, 1340 nM. Also, the Activity result in [4], in data set [12] and in data set [15] was “Non-Toxic” each time. The half-life (as a rule, the time in which the quantity being followed falls by half) is 8.9 h in [7] and 9.04 h in [21]. Moreover, the figures for the AUC(0-t) in data set [8] and in data set [14] were 8220 ng·h/mL and 19000 ng·h/mL, respectively. In addition, in [9], the bioavailability – broadly, the share of a dose that reaches the circulation, judged against a reference dose that is usually intravenous – amounted to 59.3%. In data set [10], the CL/F was 11 mL/min/kg. For the same molecule, the Tmax (as a rule, the time from dosing to the highest level) in data set [13] was determined as 6 h. Moreover, the CLz/F in [17] is 6.83 mL/min/kg. The Cmax (as a rule, the highest concentration seen after dosing) in data set [18] was determined as 3050 ng/mL; in data set [20], 2470 ng/mL.
For `O=C(Nc1ccc(F)cc1)C1(C(=O)Nc2ccc(Oc3ccnc(Nc4cccc(N5CCOCC5)c4)n3)cc2)CC1`, the 50% inhibitory concentration (IC50) with HCT-116 came out at 4200 nM; in the data set on HepG2 it was 3570 nM; with PANC-1, 6670 nM; with CAKI-1, 3900 nM; in the data set on PC-3 it was 2650 nM.
In data set [1], `O=C(Nc1ccc(Oc2ccnc(Nc3cccc(N4CCOCC4)c3)n2)cc1)c1ccccc1Nc1ccc(F)cc1` came in with an IC50 of more than 1000 nM.
Regarding `O=C1CCCc2cc(Nc3nccc(Oc4ccc(NC(=O)C5(C(=O)Nc6ccc(F)cc6)CC5)cc4)n3)ccc2N1`, the IC50 in the data set on HCT-116 came out at 3140 nM; in the data set on HepG2 it was 3240 nM; with PANC-1, 3280 nM; in the data set with CAKI-1 it was 1470 nM; with PC-3, 2600 nM.
In data set [1], `O=C(Nc1ccc(Oc2ccnc(Nc3cccc(CN4CCOCC4)c3)n2)cc1)c1ccccc1Nc1ccc(F)cc1` had a half-maximal inhibitory concentration (IC50) of more than 1000 nM.
For the molecule `COc1cc(C(=O)NCC2CC2)ccc1Nc1nccc(Oc2ccc(NC(=O)C3(C(=O)Nc4ccc(F)cc4)CC3)cc2)n1`, the IC50 in data set [1] is more than 2000 nM.
`COc1cc2nccc(Oc3ccc(NC(=O)C4(C(=O)Nc5ccc(F)cc5)CC4)cc3)c2cc1OC` [CABOZANTINIB]: in data set [3], the IC50 was more than 30000 nM.
